Sampled rows, rich in hits. Any-hit rate of the full collection: about 1.5%.
PKD1 inh – PKD1 (human) kinase inhibition; Q15139; PKD1 kinase fluorescence polarization assay; inhibition, % (test concentration not listed); 200,000 tested, 0.056% active; AID 797; in the data active = inhibition above about 50%
PP1 inh – counter-screen for PP5 inhibitors: inhibitors of human PP1-alpha; P62136; AID 2235; purified PP1alpha, OMFP fluorescence; inhibition, % at 6.7 µM; 320,000 tested, 0.9% active;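 active = inhibition above the mean inhibition of all tested compounds plus 3 SD, computed separately for each screening campaign, cut at about 15% in these data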
Target sequence (P62136 whole entry, looked up): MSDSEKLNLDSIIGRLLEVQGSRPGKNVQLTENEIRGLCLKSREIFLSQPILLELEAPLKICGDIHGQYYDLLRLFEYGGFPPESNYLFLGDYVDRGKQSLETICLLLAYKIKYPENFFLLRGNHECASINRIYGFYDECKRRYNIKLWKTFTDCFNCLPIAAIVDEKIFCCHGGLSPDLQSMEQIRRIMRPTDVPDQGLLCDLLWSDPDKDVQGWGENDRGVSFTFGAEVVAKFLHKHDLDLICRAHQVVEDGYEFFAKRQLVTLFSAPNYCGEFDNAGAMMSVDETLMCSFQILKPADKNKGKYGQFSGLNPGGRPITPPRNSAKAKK
Hsp70 activator – Hsp70 transcriptional activation, primary screen. HeLa Hsp70 promoter luciferase reporter, luminescence; scaled: vehicle 0, proteasome-inhibitor control 100%. AID 1203. activation, % at 10 µM. 200,000 tested, 0.04% active;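 active = activation above the mean across all tested compounds plus 3 SD, cutoff set per campaign, cut at about 5.5% in these data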;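 also: 100% = MG132 at 30 µM as the positive control and 0% = DMSO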
RBBP9 inh – human RBBP9 hydrolase inhibition. O75884. recombinant RBBP9, FP-Rh probe fluorescence polarization. inhibition, % at 7.94 µM. 220,000 tested, 0.2% active. AID 1515;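 active = inhibition above the campaign mean of all tested compounds plus 3 SD, cut at about 14% in these data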;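 also: plate controls were DMSO wells with RBBP9 for no effect and wells lacking RBBP9 protein for full effect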
Target sequence (O75884 whole entry, looked up): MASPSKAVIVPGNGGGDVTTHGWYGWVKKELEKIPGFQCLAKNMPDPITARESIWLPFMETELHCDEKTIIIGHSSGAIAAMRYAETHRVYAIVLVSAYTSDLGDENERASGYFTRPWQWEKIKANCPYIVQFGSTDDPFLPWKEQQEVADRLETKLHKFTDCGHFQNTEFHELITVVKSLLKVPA
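Measured by – fluorescence polarization · Test system – RBBP9 protein · Input – 2.5 µM RBBP9 dispensing solution, before mixing · Measure – percent inhibition from mP, scaled between DMSO and no-protein wells · Benchmarks – DMSO-treated enzyme wells and wells lacking RBBP9 · Times – preincubation 30 min plus labeling 45 min at 25 °C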
PP5 primary – blocks human protein phosphatase 5 activity | P53041 | purified PP5c, OMFP substrate fluorescence | inhibition, % at 6.7 µM | 320,000 tested, 0.18% active | AID 1987;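 active = inhibition above the campaign's mean inhibition across all tested compounds plus 3 SD, cut at about 9.5% in these data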;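 also: 0% = DMSO only and 100% = 100 µM cantharidin control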
p97 ATPase inh – human p97 ATPase inhibition. AID 1481. inhibition, % at 8 µM. P55072. 220,000 tested, 0.42% active. recombinant p97 ATPase, Kinase-Glo ATP luminescence, 3 h; in the data active = inhibition above about 15%;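 also: 0% = DMSO vehicle and 100% = wells lacking enzyme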
p97 inh conf – human p97 ATPase inhibition, confirmation; 760 tested, 44% active; recombinant p97 ATPase, Kinase-Glo ATP luminescence; shares compounds with p97 ATPase inh; inhibition, % at 8 µM;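 active = percent inhibition of p97 ATPase above a set limit, the primary screen's mean plus 3 SD, cut at about 15% in these data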;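 also: 0% = DMSO wells and 100% = wells lacking p97 protein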
* = called active by the depositor; nt = not tested or not shown.

SMILES | PKD1 inh | PP1 inh | Hsp70 activator | RBBP9 inh | PP5 primary | p97 ATPase inh | p97 inh conf
Nc1nc(N2CCOCC2)n[nH]1 | 3.3 | nt | -0.5 | -6.2 | nt | 17.2* | 3.7
COc1ccc(N(CC(=O)N/N=C/c2cc(Br)c(C)o2)S(=O)(=O)c2ccc(NC(C)=O)cc2)cc1 | 11.9 | -0.1 | -0.1 | -8.6 | 2.8 | 15.2* | 6.9
O=C(CCl)Nc1cccc(-c2cnc3ccccc3n2)c1 | 5.2 | -1.9 | 0.0 | -6.8 | 0.2 | 17.9* | 34.7*
Cc1cc(CNC(=O)C2(C(F)(F)F)C/C(=C\Cc3ccccc3)CCCO2)nn1C (stereo unspecified) | nt | -1.4 | nt | nt | 1.4 | nt | nt
COc1ccc(Cc2nnc(NC(=O)C3CC(=O)N(c4ccc(OC)cc4)C3)s2)cc1 (stereo unspecified) | nt | 0.8 | nt | nt | 0.2 | nt | nt
COCC1CCCCN1Cc1cn[nH]c1-c1ccc2cc(OC)ccc2c1 (stereo unspecified) | -3.9 | 0.4 | -0.4 | 0.2 | 0.7 | 17.5* | 6.1
CC(=O)Oc1ccc2nc(/C=C/c3ccccc3)oc(=O)c2c1 | nt | -0.3 | nt | nt | 1.3 | nt | nt
NC(N)=Nc1cc2ccccc2c2ccccc12 | nt | -0.4 | nt | -5.5 | -0.1 | 14.9* | 10.0
CC(Sc1nc2scc(-c3ccccc3)c2c(=O)[nH]1)C(=O)NC(N)=O (stereo unspecified) | nt | -0.5 | nt | 1.8 | -3.1 | 14.9* | 24.2*
Cc1cc(C2=NNC(=NCCc3ccccc3)SC2)c(C)n1-c1c(C)n(C)n(-c2ccccc2)c1=O | nt | 18.8* | nt | 2.2 | 0.4 | 16.1* | 7.0
CCn1c(=O)c(C(=O)Nc2ncccc2O)c(O)c2ccccc21 | nt | 14.4 | nt | nt | 0.7 | nt | nt
c1cncc(-c2nc(NCc3ccc4c(c3)OCO4)c3ccccc3n2)c1 | nt | 4.2 | nt | -12.5 | 2.6 | 17.3* | 20.6*
CCOc1cccc2sc(Nc3nc4ccc(NC(C)=O)cc4s3)nc12 | -1.7 | 3.2 | -0.4 | -8.2 | 2.9 | 0.9 | nt
Cn1c(C(=O)NCc2ccccn2)cc2c(=O)n(C)c3ccccc3c21 | -12.1 | -15.6 | -0.1 | -2.4 | 2.9 | 24.7* | 5.0
CC(=O)Nc1sc(N/N=C\c2ccc(O)cc2)nc1-c1cccs1 | nt | -0.9 | nt | -2.9 | 2.2 | 16.3* | 23.1*
O=c1cc(CCl)[nH]c2nc3ccccc3n12 | nt | 8.7 | nt | -3.6 | -2.1 | 38.3* | 38.2*
COc1ccc(Cl)cc1NC(=O)C/C(C)=N/NC(=O)Cc1ccccc1 | -9.4 | 1.7 | -0.5 | -2.0 | 0.5 | 15.1* | 5.9
CCCn1c(=O)c(C(=O)NNS(=O)(=O)c2ccc(C)cc2)c(O)c2ccccc21 | -4.3 | 6.8 | -0.2 | -7.0 | 2.0 | 6.7 | nt
COc1ccc(/C=N/NC(=O)c2nnn(-c3nonc3N)c2CN(C)C2CCCCC2)cc1 | nt | -0.1 | nt | nt | -0.9 | nt | nt
COc1ccc(N(CC(=O)Nc2ccccc2OC)S(=O)(=O)c2ccc(OC)c(OC)c2)cc1 | nt | -0.6 | nt | nt | 1.0 | nt | nt
Cc1[nH]c2ccccc2c1/C=N/NC(=O)c1ccccc1 | nt | -1.8 | nt | nt | 1.2 | nt | nt
COc1ccc(OC)c(Nc2nc(N)nc(CCl)n2)c1 | nt | -1.9 | nt | -7.2 | -1.6 | 24.5* | 24.5*
O=C1C=C(Nc2ccccc2C(=O)O)c2ccccc2C1=O | nt | 7.3 | nt | -1.4 | 1.3 | 22.8* | 21.1*
Cc1cccc(C)c1NC(=O)COC(=O)c1cccnc1 | -4.5 | -5.3 | -0.2 | -1.2 | -1.8 | 17.4* | 5.5
O=C(Nc1ccccc1)Nc1sccc1-c1nc2ccccc2s1 | nt | -3.1 | nt | -0.7 | 1.1 | 3.0 | nt
Cc1ccccc1CN1C2=NCCCN2c2ccccc21 | -4.0 | -4.2 | 0.3 | -0.2 | -0.6 | 15.4* | 0.7
O=C(c1ccc(-c2ccc([N+](=O)[O-])cc2)o1)N1CCCCC1 | -3.5 | -3.1 | -0.4 | -2.7 | 2.1 | -3.8 | nt
Cc1nc(S/C(=C\c2ccc(-c3ccc(C(=O)O)c(Cl)c3)o2)C(=O)O)n[nH]1 | nt | nt | nt | -10.0 | nt | 52.5* | 44.1*
Cc1ccc(-c2nnc(NCc3nc4ccccc4[nH]3)c3ccccc23)cc1S(=O)(=O)N(C)C | 0.9 | 10.7 | -0.3 | -5.2 | 2.1 | 10.2 | nt
COc1cccc(Nc2nc(N)nc(CCl)n2)c1 | nt | -0.9 | nt | -9.0 | 1.2 | 18.2* | 16.7*
